This note sets out measurements from PubChem BioAssay.

Test [1] in a line: Her2 expression decrease, cell viability multiplex – SKBR3 breast tumor cells, AlphaScreen, ATP viability, primary screen (AID 461;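 active = Her2 level under about 52% in both replicate screens, with viability over 70% of control, limit read from the data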;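 for Her2 level: lower value means less Her2 protein in the cells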;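 for viability: percent of carrier control wells set as 100% viability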). The note with it: SKBR3 Her2 protein level, 18-24 h, measured here: SKBR3 viability, ATP luminescence, at 10 µM.
The target in test [2] is Receptor tyrosine-protein kinase erbB-2 (Homo sapiens) (UniProt P04626). The description is as above. The note with it: 18-24 h, at 10 µM, stronger effect = lower value.
Sequence of Receptor tyrosine-protein kinase erbB-2 (Homo sapiens) (P04626 whole entry, looked up): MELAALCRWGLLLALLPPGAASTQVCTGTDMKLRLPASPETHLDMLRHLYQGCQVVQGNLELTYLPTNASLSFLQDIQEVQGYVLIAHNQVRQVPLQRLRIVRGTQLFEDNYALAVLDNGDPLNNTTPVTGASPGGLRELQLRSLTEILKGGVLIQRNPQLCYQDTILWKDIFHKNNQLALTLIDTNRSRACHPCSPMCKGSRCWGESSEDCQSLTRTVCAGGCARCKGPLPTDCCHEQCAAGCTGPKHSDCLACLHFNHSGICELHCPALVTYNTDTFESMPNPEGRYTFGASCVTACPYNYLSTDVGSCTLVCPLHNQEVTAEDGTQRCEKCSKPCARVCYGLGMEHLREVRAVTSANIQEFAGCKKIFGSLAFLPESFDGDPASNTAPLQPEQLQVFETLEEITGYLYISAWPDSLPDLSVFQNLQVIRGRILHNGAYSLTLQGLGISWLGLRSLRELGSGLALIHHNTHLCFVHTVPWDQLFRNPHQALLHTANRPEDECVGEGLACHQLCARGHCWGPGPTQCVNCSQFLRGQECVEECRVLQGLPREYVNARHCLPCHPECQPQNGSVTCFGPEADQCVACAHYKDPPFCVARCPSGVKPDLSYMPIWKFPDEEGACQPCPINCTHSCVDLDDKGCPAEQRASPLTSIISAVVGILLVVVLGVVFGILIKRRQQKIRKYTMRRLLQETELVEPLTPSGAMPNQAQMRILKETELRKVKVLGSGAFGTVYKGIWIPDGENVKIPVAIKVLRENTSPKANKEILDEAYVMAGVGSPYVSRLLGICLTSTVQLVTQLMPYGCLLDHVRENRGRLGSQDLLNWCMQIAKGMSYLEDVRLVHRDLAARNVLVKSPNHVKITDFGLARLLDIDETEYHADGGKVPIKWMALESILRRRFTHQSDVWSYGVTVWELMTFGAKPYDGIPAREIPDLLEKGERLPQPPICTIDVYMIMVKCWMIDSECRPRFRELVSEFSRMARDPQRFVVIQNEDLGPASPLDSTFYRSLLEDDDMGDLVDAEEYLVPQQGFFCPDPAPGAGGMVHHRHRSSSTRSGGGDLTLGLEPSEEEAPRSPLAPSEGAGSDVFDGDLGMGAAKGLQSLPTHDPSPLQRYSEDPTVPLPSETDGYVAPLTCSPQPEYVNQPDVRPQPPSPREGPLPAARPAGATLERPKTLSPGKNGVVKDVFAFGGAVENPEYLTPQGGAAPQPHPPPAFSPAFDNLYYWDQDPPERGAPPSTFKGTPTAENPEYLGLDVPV
The nature of test [3]: reduced viability of SK-BR-3 breast cancer cells – cell-based, 24 h, human, pilot screen (AID 572;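 active = viability at or below 10% of carrier control in both of two separate runs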;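 note: compound exposure lasted between 18 and 24 h rather than exactly 24 h; 100% = carrier-treated control wells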). The note with it: SK-BR-3 viability, CellTiter-Glo luminescence, at 10 µM, stronger effect = lower value. (In ATP-based viability assays light output follows the ATP content of the culture.)
The nature of test [4]: HUVEC growth inhibition – cell-based, human, primary screen (AID 575;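 active = viability at or below 30% in both replicate assays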;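 note: 100% = median of untreated cell wells with 0.1% DMSO on each plate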). The note with it: HUVEC proliferation, CellTiter-Glo luminescence, 72 h; at 10 µM; stronger effect = lower value. The method, boiled down:
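Timing: 72 h treatment at 37 °C; material: HUVEC primary cells; technique: CellTiter-Glo luminescence measuring cellular ATP; controls: vehicle and MePR control wells; measure: percent of median DMSO-control luminescence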

Test [5] in a line: H69AR cell proliferation blockers – human, duplicate replicates, primary screen (AID 580;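 active = viability at or under a set limit in both replicates, limit being median viability minus 3 SD, cut at about 48% in these data, passing the limit was not always enough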;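 note: 100% = mean luminescence of untreated wells and 0% = no signal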). The note with it: H69AR lung tumor cells viability, ATP luminescence, 72 h; at 10 µM; stronger effect = lower value.
Test [6] in a line: MRP1 drug-resistance reversers in H69AR cells – cell-based, doxorubicin co-treatment, pilot screen (AID 601). The note with it: CellTiter-Glo, 72 h, at 10 µM; for differential viability (reversal): stronger effect = higher value.
Test [7] can be described thus: yeast transport mutant growth inhibition pilot in 384-well plates, post-Golgi transport modulator project (AID 636; in the data active = inhibition above about 31%). The following applies: absorbance 615 nm, about 18 h, stronger effect = higher value.
Test [8] is described as follows: growth suppression of yeast trafficking mutant, preliminary HTS, modulators of trafficking downstream of Golgi apparatus project, 1536-format plate, OD 615 nm (AID 637; in the data active = inhibition above about 30%). The note with it: yeast transport mutant growth, absorbance 615 nm, 18 h; stronger effect = higher value.
The mark [9] stands for this setting: H69AR cells + 2 uM doxorubicin, measured here: viability with 2 uM doxorubicin, stronger effect = lower value.
Setting [10] is: H69AR cells, compound alone cytotoxicity.

Calls of active or inactive are those of the source.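 Rule for the calls, unless noted: active = viability loss from added drug above about 55%, and viability with drug at most 40%, in both replicates (limit read from the data, passing the limit was not always enough); inconclusive = both conditions met in only one replicate; inactive = neither replicate meets both conditions.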

As usually defined, the viability is a read-out of living cells in per cent, often relative to untreated cells. In general, inhibition refers to the drop in the measured response relative to a control, in per cent. For the molecule `Cn1cc(C(=O)c2ccc(F)cc2)cc1-c1nc2ccccc2n1C`, the viability was 91% in test [1]; 91% (inactive) in test [3]; 76% (inactive) in test [4]; 102% (inactive) in test [5]; 92% in test [6] (setting [9]); 102% in test [6] (setting [10]). Moreover, the Her2 level in test [2] is 65% (inactive). Besides, the differential viability (reversal) in test [6] (H69AR cells + 2 uM doxorubicin) was 10% (inactive). Further, the inhibition in test [7] was -0.4% (inactive); in test [8], 1.64% (inactive).

Turning to `O=c1cnnc(NCc2ccccc2)[nH]1`, the viability in test [1] is 88.5%; in test [3], 88.5% (inactive); in test [4], 106% (inactive); in test [5] it was 103% (inactive); in test [6] (setting [9]), 91.5%; in test [6] (setting [10]) it was 103%. The Her2 level in test [2] was 108% (inactive). In addition, the differential viability (reversal) in test [6] (H69AR cells + 2 uM doxorubicin) was 11.8% (inactive). The figures for the inhibition in test [7] and in test [8] were -5.79% (inactive) and -5.33% (inactive), respectively.

On to `c1ccc(-n2ncc3c(N4CCCCC4)ncnc32)cc1`, for which the viability in test [1] was 105%; in test [3], 105% (inactive); in test [4], 59.4% (inactive); in test [5], 70% (inactive); in test [6] (setting [9]) it was 65.1%; in test [6] (setting [10]), 70%. For the same molecule, the Her2 level in test [2] is 90.5% (inactive). Also, the differential viability (reversal) in test [6] (H69AR cells + 2 uM doxorubicin) is 4.94% (inactive). In addition, the inhibition in test [7] was -3.6% (inactive); in test [8] it was -4.17% (inactive).

On to `COC(=O)c1cc(OC)c(OCc2cc(C(=O)OC)oc2C)c(OC)c1`, for which the viability in test [1] is 95%; in test [3], 95% (inactive); in test [4], 107% (inactive); in test [5] it was 90.7% (inactive); in test [6] (setting [9]), 89.7%; in test [6] (setting [10]), 90.7%. Further, the Her2 level in test [2] is 89.5% (inactive). Also, the differential viability (reversal) in test [6] (H69AR cells + 2 uM doxorubicin) is 1.03% (inactive). Moreover, the results for the inhibition in test [7] and in test [8] were -9.32% (inactive) and 1.8% (inactive), respectively.

Turning to `Oc1c(Cl)cc(Cl)cc1CNc1ccc(Br)cn1`, the viability was 100% in test [1]; 100% (inactive) in test [3]; 74.8% (inactive) in test [4]; 93.2% (inactive) in test [5]; 96.8% in test [6] (setting [9]); 93.2% in test [6] (setting [10]). Besides, in test [2], the Her2 level is 88% (inactive). The differential viability (reversal) in test [6] (H69AR cells + 2 uM doxorubicin) is -3.58% (inactive). Also, the inhibition in test [7] was 1.58% (inactive); in test [8], 13.4% (inactive).

In the case of `CCCCc1n[nH]c2c1C(=O)CC(C)(C)C2`, the viability in test [1] was 73.5%; in test [3], 73.5% (inactive); in test [4], 102% (inactive); in test [5] it was 96.9% (inactive); in test [6] (setting [9]) it was 83.5%; in test [6] (setting [10]), 96.9%. Also, in test [2], the Her2 level is 90.5% (inactive). Further, the differential viability (reversal) in test [6] (H69AR cells + 2 uM doxorubicin) is 13.4% (inactive). Moreover, the inhibition in test [7] was -3.78% (inactive); in test [8] it was 0% (inactive).

Consider `Cc1[nH]c(=O)[nH]c(=O)c1S(=O)(=O)Nc1ccc(Oc2ccccc2)cc1`, for which the viability in test [1] is 96%; in test [3], 96% (inactive); in test [4], 93.6% (inactive); in test [5], 97.8% (inactive); in test [6] (setting [9]), 87.5%; in test [6] (setting [10]), 97.8%. Also, the Her2 level in test [2] was 84.5% (inactive). Also, in test [6] (H69AR cells + 2 uM doxorubicin), the differential viability (reversal) is 10.3% (inactive). Also, the figures for the inhibition in test [7] and in test [8] were -0.66% (inactive) and 1.45% (inactive), respectively.

With `O=C(CSc1nnc2ncccn12)N1CCCCCC1`, the viability is 102% in test [1]; 102% (inactive) in test [3]; 103% (inactive) in test [4]; 107% (inactive) in test [5]; 91.3% in test [6] (setting [9]); 107% in test [6] (setting [10]). Also, the Her2 level in test [2] is 85% (inactive). In test [6] (H69AR cells + 2 uM doxorubicin), the differential viability (reversal) is 15.6% (inactive). Besides, the inhibition in test [7] was -3.84% (inactive); in test [8] it was -7.3% (inactive).

In the case of `COc1ccc(C2C(C(=O)c3sc(C)nc3C)=C(O)C(=O)N2CCN2CCOCC2)cc1` (stereo not given), the viability is 99% in test [1]; 99% (inactive) in test [3]; 111% (inactive) in test [4]; 102% (inactive) in test [5]; 96.3% in test [6] (setting [9]); 102% in test [6] (setting [10]). Moreover, the Her2 level in test [2] is 92.5% (inactive). Besides, the differential viability (reversal) in test [6] (H69AR cells + 2 uM doxorubicin) is 5.41% (inactive). Moreover, the inhibition is 0% (inactive) in test [7] and -4.19% (inactive) in test [8].

Turning to `COc1ccc2[nH]c(=O)c(CN(CC3CCCO3)C(=O)Nc3ccc(F)cc3)cc2c1` (stereo not given), the viability in test [1] is 84.5%; in test [3], 84.5% (inactive); in test [4] it was 26.1% (active); in test [5] it was 39.4% (active); in test [6] (setting [9]), 47.8%; in test [6] (setting [10]), 39.4%. The Her2 level in test [2] is 113% (inactive). In addition, the differential viability (reversal) in test [6] (H69AR cells + 2 uM doxorubicin) is -8.38% (inactive). For the same molecule, the inhibition in test [7] is -0.68% (inactive); in test [8] it was 2.46% (inactive).

As for `Fc1ccc(Cn2nnc(-c3ccc(CN4CCOCC4)cc3)n2)cc1`, the viability in test [1] was 88%; in test [3], 88% (inactive); in test [4], 108% (inactive); in test [5], 103% (inactive); in test [6] (setting [9]), 96.3%; in test [6] (setting [10]), 103%. The Her2 level in test [2] was 122% (inactive). In test [6] (H69AR cells + 2 uM doxorubicin), the differential viability (reversal) was 6.81% (inactive). Also, the inhibition is 84.7% (active) in test [7] and 43% (active) in test [8].

In the case of `c1ccc2c(c1)CNc1ccccc1C2`, the viability was 97.5% in test [1]; 97.5% (inactive) in test [3]; 73.5% (inactive) in test [4]; 93.1% (inactive) in test [5]; 98% in test [6] (setting [9]); 93.1% in test [6] (setting [10]). The Her2 level in test [2] was 90.5% (inactive). The differential viability (reversal) in test [6] (H69AR cells + 2 uM doxorubicin) is -4.85% (inactive). Moreover, the values for the inhibition in test [7] and in test [8] were -3.87% (inactive) and -3.71% (inactive), respectively.

As for `Cc1cccc(NC(=O)c2cc3n(n2)C(C(F)(F)F)CC(c2ccc4c(c2)OCO4)N3)c1` (stereo not given), the viability was 113% in test [1]; 113% (inactive) in test [3]; 56.9% (inactive) in test [4]; 73.9% (inactive) in test [5]; 80.2% in test [6] (setting [9]); 73.9% in test [6] (setting [10]). In test [2], the Her2 level was 68.5% (inactive). Moreover, the differential viability (reversal) in test [6] (H69AR cells + 2 uM doxorubicin) was -6.35% (inactive). The values for the inhibition in test [7] and in test [8] were -0.53% (inactive) and 1.61% (inactive), respectively.

Regarding `COC(=O)c1ccc(COc2ncnc3c(Cl)cc(Cl)cc23)o1`, the viability is 102% in test [1]; 102% (inactive) in test [3]; 95.4% (inactive) in test [4]; 85.9% (inactive) in test [5]; 67.4% in test [6] (setting [9]); 85.9% in test [6] (setting [10]). Besides, the Her2 level in test [2] was 100% (inactive). For the same molecule, the differential viability (reversal) in test [6] (H69AR cells + 2 uM doxorubicin) was 18.5% (inactive). The inhibition was -8.16% (inactive) in test [7] and -2.73% (inactive) in test [8].
